We go through 45 molecules from ChEMBL document CHEMBL1127049, “Nonpeptide angiotensin II receptor antagonists. 2. Design, synthesis, and structure-activity relationships of 2-alkyl-4-(1H-pyrrol-1-yl)-1H-imidazole derivatives: profile of 2-propyl-1-[[2'-(1H-tetrazol-5-yl)-[1,1' -biphenyl]-4-yl]-methyl]-4-[2-(trifluoroacetyl)-1H-pyrrol-1-yl]-1H- …” (J Med Chem, 1993).

As usually defined, the ED50 is the dose that gives a 50% effect, or the effect in half of the subjects. Low values mean greater potency, high ones weaker potency. What is called IC50 is the midpoint of a concentration-inhibition curve. A higher IC50 goes with weaker potency.

For experiment [1], the system named is Rattus norvegicus. In words: Tested in vivo for effective dose (iv) that produces inhibition of pressor response to Angiotensin II in conscious normotensive rats. Format: functional.
Experiment [2] relates to Rattus norvegicus. The experiment is described as follows: Effect on mean arterial pressure after oral dosing at 10 mg/kg to renal hypertensive rats. Format: functional, Artery. Put shortly: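 Male Sprague-Dawley rats, bilateral renal artery clipping at 5 weeks, used 10-12 weeks later; aortic cannula to neck, 48 h recovery; rats with mean BP <150 mmHg excluded. Compound suspended in 0.5% methocel in water, oral gavage 10 mg/kg in 2 mL/kg to conscious rats (n = 5-6). BP and heart rate recorded continuously, averaged over 30-min intervals.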

The target of experiment [3] is T1, Angiotensin II receptor (AT-1) type-1 (Rattus norvegicus, UniProt P29089+P25095).
T1 sequence (P29089 whole entry): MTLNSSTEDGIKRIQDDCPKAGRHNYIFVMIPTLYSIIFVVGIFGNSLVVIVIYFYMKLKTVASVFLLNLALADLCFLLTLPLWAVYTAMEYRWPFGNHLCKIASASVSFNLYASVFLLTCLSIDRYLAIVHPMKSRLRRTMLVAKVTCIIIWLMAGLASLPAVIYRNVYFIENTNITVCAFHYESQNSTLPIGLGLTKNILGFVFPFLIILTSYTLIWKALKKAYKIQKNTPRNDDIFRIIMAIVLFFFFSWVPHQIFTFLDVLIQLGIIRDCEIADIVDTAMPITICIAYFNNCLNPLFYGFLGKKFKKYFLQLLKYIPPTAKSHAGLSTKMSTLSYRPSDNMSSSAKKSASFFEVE
T1 sequence (P25095 whole entry): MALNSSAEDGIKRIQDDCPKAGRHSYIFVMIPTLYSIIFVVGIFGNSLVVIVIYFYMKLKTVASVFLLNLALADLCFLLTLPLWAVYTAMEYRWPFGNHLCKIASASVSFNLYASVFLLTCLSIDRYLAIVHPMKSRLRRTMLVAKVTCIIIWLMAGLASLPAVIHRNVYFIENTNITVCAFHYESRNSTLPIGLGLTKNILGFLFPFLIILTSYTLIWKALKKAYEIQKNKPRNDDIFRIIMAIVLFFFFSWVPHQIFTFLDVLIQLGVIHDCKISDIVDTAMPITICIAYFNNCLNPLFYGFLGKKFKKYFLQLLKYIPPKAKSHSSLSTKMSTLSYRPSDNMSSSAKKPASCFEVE
The experiment is described as follows: Inhibitory concentration against binding of [125I]angiotensin II to rat liver expressing Angiotensin II receptor. An outline of the steps: (§1)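 Rat liver membranes homogenized in 10 mM HEPES pH 7.4 with protease inhibitors, captopril and PMSF. Nonspecific binding defined with 1.0 µM saralasin. No BSA. IC50 by nonlinear fit to mass-action equation from at least five or six concentrations.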

Experiment [4] deals with T1, Angiotensin II receptor (AT-1) type-1. The experiment is described as follows: Tested for inhibitory concentration against AT1 receptor binding affinity in rat liver. An outline of the steps:
as §1

On to `CCCCc1nc(Cl)c(CO)n1Cc1ccc(-c2ccccc2-c2nnn[nH]2)cc1` [LOSARTAN], for which, in the experiment on Rattus norvegicus [1], the ED50 stood at 75.9 µg/min/kg. Besides, the “Change in BP” value with Rattus norvegicus [2] is listed as -27. Consider `CCCc1nc(-n2c(C)ccc2CCC)c(C(=O)OC)n1Cc1ccc(-c2ccccc2-c2nn[nH]n2)cc1`, for which the IC50 in experiment [3] is reported as 15.1 nM. Still for that read-out and setting: the same measure for `CCCc1nc(-n2cccc2C(=O)C(F)(F)F)c(C#N)n1Cc1ccc(-c2ccccc2-c2nn[nH]n2)cc1`: 171 nM; for `CCCc1nc(-n2cccc2C=O)c(C(=O)O)n1Cc1ccc(-c2ccccc2-c2nn[nH]n2)cc1`: 0.8 nM; for `CCCc1nc(-n2cccc2)cn1Cc1ccc(-c2ccccc2-c2nn[nH]n2)cc1`: 5.6 nM. `CCCc1nc(-n2cccc2)c(C(=O)OCC)n1Cc1ccc(-c2ccccc2-c2nn[nH]n2)cc1` gave an IC50 in experiment [3] of 12.2 nM. Also, the “Change in BP” value in the experiment on Rattus norvegicus [2] is on record as -22. The corresponding values for `CCCCc1nc(-n2cccc2C(=O)C(F)(F)F)c(C(=O)O)n1Cc1ccc(-c2ccccc2-c2nn[nH]n2)cc1` are 2.37 nM and -16. For `CCCCc1nc(-n2cccc2C(=O)C(F)(F)F)c(C(=O)OC)n1Cc1ccc(-c2ccccc2-c2nn[nH]n2)cc1` the same measures were 3.57 nM and -19. As to `CCCc1nc(-n2cccc2C(=O)O)c(C(=O)O)n1Cc1ccc(-c2ccccc2-c2nn[nH]n2)cc1`, in experiment [3], the IC50 worked out at 11.2 nM. Still for that read-out and setting: the result for `CCCc1nc(-n2cccc2)c(/C=C(\C)C(=O)O)n1Cc1ccc(-c2ccccc2-c2nn[nH]n2)cc1` reads 2.5 nM.

On to `CCCc1nc(-n2c(C)ccc2CCC)c(C(=O)O)n1Cc1ccc(-c2ccccc2-c2nn[nH]n2)cc1`, for which the IC50 in experiment [3] worked out at 0.9 nM. Besides, in the experiment with Rattus norvegicus [2], the Change in BP was -6. As to `CCCc1nc(-n2ccc(C(=O)O)c2C)c(C(=O)O)n1Cc1ccc(-c2ccccc2-c2nn[nH]n2)cc1`, in experiment [3], the IC50 worked out at 11 nM. The same measure, in the same setting: the result for `CCCc1nc(-n2cccc2C(O)C(F)(F)F)c(C#N)n1Cc1ccc(-c2ccccc2-c2nn[nH]n2)cc1` (stereo not given) reads 233 nM.

`CCCc1nc(-n2c(C)ccc2C)c(C(=O)O)n1Cc1ccc(-c2ccccc2-c2nn[nH]n2)cc1` displayed an IC50 in experiment [3] of 0.82 nM. In the experiment with Rattus norvegicus [2], the “Change in BP” value is -26.

Regarding `CCCc1nc(-n2cccc2)c(/C=C/C(=O)O)n1Cc1ccc(-c2ccccc2-c2nn[nH]n2)cc1`, the IC50 in experiment [3] is reported as 4 nM. Same read-out and setting: the result for `CCCc1nc(-n2ccc(C(=O)OCC)c2)c(C(=O)OC)n1Cc1ccc(-c2ccccc2-c2nn[nH]n2)cc1` reads 158 nM. Still for that read-out and setting: the same measure for `CCCc1nc(-n2c(C)ccc2C)c(C#N)n1Cc1ccc(-c2ccccc2-c2nn[nH]n2)cc1`: 188 nM. Regarding `CCCc1nc(-n2cccc2)c(C(=O)O)n1Cc1ccc(-c2ccccc2-c2nn[nH]n2)cc1`, in experiment [3], the IC50 was 1.71 nM. The molecule also gave an ED50 with Rattus norvegicus [1] of 27 µg/min/kg. Further, the “Change in BP” value in the experiment on Rattus norvegicus [2] is -25.

In turn, `COC(=O)c1c(-n2c(C)ccc2C)nc(C2CC2)n1Cc1ccc(-c2ccccc2-c2nn[nH]n2)cc1` gave an IC50 in experiment [3] of 65.5 nM. In experiment [3], `Cc1ccc(C)n1-c1nc(C2CC2)n(Cc2ccc(-c3ccccc3-c3nn[nH]n3)cc2)c1C(=O)O` registered an IC50 of 2.81 nM. Besides, the “Change in BP” value in the experiment on Rattus norvegicus [2] is -11. The molecule `CCCc1nc(-n2c(C)ccc2C)c(C=O)n1Cc1ccc(-c2ccccc2-c2nn[nH]n2)cc1` gave a half-maximal inhibitory concentration (IC50) in experiment [3] of 13.7 nM.

On to `CCCc1nc(-n2ccc(C(=O)O)c2)c(C(=O)O)n1Cc1ccc(-c2ccccc2-c2nn[nH]n2)cc1`, for which the IC50 in experiment [3] was determined as 25.1 nM.

In experiment [3], `CCCc1nc(-n2cccc2)c(/C=C(\C)C(=O)OCC)n1Cc1ccc(-c2ccccc2-c2nn[nH]n2)cc1` gave an IC50 of 2.8 nM. Further, in the experiment with Rattus norvegicus [2], the “Change in BP” value is -12.

In experiment [3], `CCCc1nc(-n2c(C)ccc2C)c(/C=C/C(=O)O)n1Cc1ccc(-c2ccccc2-c2nn[nH]n2)cc1` displayed a half-maximal inhibitory concentration (IC50) of 3.32 nM. The molecule further came in with an ED50 with Rattus norvegicus [1] of 16.4 µg/min/kg. For the same molecule, in the experiment with Rattus norvegicus [2], the “Change in BP” value is given as -8. Regarding `CCCc1nc(-n2c(C)ccc2C)c(CO)n1Cc1ccc(-c2ccccc2-c2nn[nH]n2)cc1`, the IC50 in experiment [3] turned out to be 23.8 nM. `CCCc1nc(-n2c(C)ccc2C)c(C(=O)OC)n1Cc1ccc(-c2ccccc2-c2nn[nH]n2)cc1`: the concentration for half-maximal inhibition (IC50) in experiment [3] is 20.9 nM. Besides, in the experiment with Rattus norvegicus [2], the “Change in BP” value is -8. `CCCc1nc(-n2ccc(C(=O)OC)c2C)c(C(=O)O)n1Cc1ccc(-c2ccccc2-c2nn[nH]n2)cc1`: the IC50 in experiment [3] is recorded as 1.37 nM.

As to `CCCc1nc(-n2cccc2C(=O)O)c(C#N)n1Cc1ccc(-c2ccccc2-c2nn[nH]n2)cc1`, in experiment [3], the IC50 was found to be 103 nM. The same measure, in the same setting: the same measure for `CCCc1nc(-n2c(Cl)ccc2Cl)c(C(=O)OCC)n1Cc1ccc(-c2ccccc2-c2nn[nH]n2)cc1`: 3.93 nM; for `CCCc1nc(-n2cccc2)c(C#N)n1Cc1ccc(-c2ccccc2-c2nn[nH]n2)cc1`: 332 nM. As for `CCCCc1nc(-n2cccc2)c(C(=O)O)n1Cc1ccc(-c2ccccc2-c2nn[nH]n2)cc1`, in experiment [3], the IC50 is given as 1.57 nM. The ED50 in the experiment on Rattus norvegicus [1] came out at 38 µg/min/kg. In addition, the “Change in BP” value with Rattus norvegicus [2] is listed as -27. In experiment [3], `CCCc1nc(-n2ccc(C(=O)OC)c2C)c(C(=O)OC)n1Cc1ccc(-c2ccccc2-c2nn[nH]n2)cc1` displayed an IC50 of 18.8 nM.

For `CCCCc1nc(-n2cccc2)c(C#N)n1Cc1ccc(-c2ccccc2-c2nn[nH]n2)cc1`, in experiment [3], the IC50 is 209 nM.

Turning to `CCCc1nc(-n2cccc2C(=O)C(F)(F)F)c(C(=O)O)n1Cc1ccc(-c2ccccc2-c2nn[nH]n2)cc1`, in experiment [3], the IC50 is 0.58 nM. The molecule also yielded an ED50 with Rattus norvegicus [1] of 6.23 µg/min/kg. The “Change in BP” value in the experiment with Rattus norvegicus [2] is -29. As for `CCCc1nc(-n2c(C)ccc2C)c(/C=C/C(=O)OC)n1Cc1ccc(-c2ccccc2-c2nn[nH]n2)cc1`, the IC50 in experiment [3] is reported as 21.6 nM. Still for that read-out and setting: the same measure for `CCCc1nc(-n2ccc(C(=O)OCC)c2)c(C(=O)O)n1Cc1ccc(-c2ccccc2-c2nn[nH]n2)cc1`: 22 nM. With `CCCCc1nc(Cl)c(C(=O)O)n1Cc1ccc(-c2ccccc2-c2nn[nH]n2)cc1` [CARBOXYLIC ACID METABOLITE], in the experiment with Rattus norvegicus [1], the ED50 worked out at 13.6 µg/min/kg. Further, in the experiment with Rattus norvegicus [2], the “Change in BP” value was -22. Consider `CCCCc1nc(-n2cccc2)cn1Cc1ccc(-c2ccccc2-c2nn[nH]n2)cc1`, for which the IC50 in experiment [3] was found to be 27 nM. Still for that read-out and setting: the same measure for `CCCc1nc(-n2c(Cl)ccc2Cl)c(C(=O)O)n1Cc1ccc(-c2ccccc2-c2nn[nH]n2)cc1`: 0.14 nM. Consider `CCCc1nc(C(F)(F)C(F)(F)F)c(C(=O)O)n1Cc1ccc(-c2ccccc2-c2nn[nH]n2)cc1`, for which, in experiment [4], the IC50 was 3.4 nM. For the molecule `CCCc1nc(-n2cccc2C(O)C(F)(F)F)c(C(=O)O)n1Cc1ccc(-c2ccccc2-c2nn[nH]n2)cc1` (stereo not given), the IC50 in experiment [3] is given as 1.04 nM. The same measure, in the same setting: the result for `CCCc1nc(-n2cccc2C(=O)OC)c(C#N)n1Cc1ccc(-c2ccccc2-c2nn[nH]n2)cc1` reads 53.3 nM. `CCCc1nc(-n2cccc2C(=O)C(F)(F)F)c(C(=O)OC)n1Cc1ccc(-c2ccccc2-c2nn[nH]n2)cc1` displayed an IC50 in experiment [3] of 3.64 nM. The ED50 in the experiment on Rattus norvegicus [1] worked out at 36 µg/min/kg. Besides, in the experiment on Rattus norvegicus [2], the “Change in BP” value was -28. In turn, `CCCc1nc(-n2cccc2C(=O)O)c(C(N)=O)n1Cc1ccc(-c2ccccc2-c2nn[nH]n2)cc1` displayed an IC50 in experiment [3] of 8.76 nM.

`CCCCc1nc(-n2cccc2)c(C(=O)c2ccccc2)n1Cc1ccc(-c2ccccc2-c2nn[nH]n2)cc1`: the IC50 in experiment [3] was found to be 23.3 nM.
